We go through one compound from ChEMBL document CHEMBL4622964, “Designing Dihydrofolate Reductase Inhibitors as X-ray Radiosensitizers to Reverse Radioresistance of Cervical Cancer” (ACS Med Chem Lett, 2020).

The source made the active and inactive calls. The calls are words filed in the database; no cut-off is given here.

Series [1] concerns HeLa. Kind of series: Ratio of IC50 for antiproliferative activity against human HeLa cells assessed as reduction in cell viability incubated for 12 hrs to IC50 for antiproliferative activity against human HeLa cells assessed as reduction in cell viability preincubated for 12 hrs followed by 4 Gy irradiation and measured after 60 hrs by MTT assay. The format is functional. In short, it runs like this:
(§1)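 MTT viability assay in HeLa cancer cells, with the test agent alone (0 Gy) or combined with 4 Gy X-rays. IC50 values are in μM. Sensitivity enhancement ratio = IC50(0 Gy)/IC50(4 Gy).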
(Formazan colour is commonly taken as a measure of viable cells.)

Series [2] addresses T1, Dihydrofolate reductase (Homo sapiens) (UniProt P00374).
T1 sequence (whole entry): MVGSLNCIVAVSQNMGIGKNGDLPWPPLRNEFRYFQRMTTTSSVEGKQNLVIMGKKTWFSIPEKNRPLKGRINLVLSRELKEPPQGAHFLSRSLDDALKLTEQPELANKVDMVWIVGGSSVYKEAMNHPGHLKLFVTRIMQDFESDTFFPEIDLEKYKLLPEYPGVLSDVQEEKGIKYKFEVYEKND
Kind of series: Inhibition of DHFR in human HeLa cells at 10 uM relative to control. The format is cell-based. The essentials:
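HeLa cells treated with compound; DHFR activity assayed in cell lysates, inhibition expressed relative to untreated control.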

A short description of series [3]: Toxicity in BALB/c mouse xenografted with human HeLa cells assessed as kidney damage by measuring effect on uric acid level at 4 mg/kg, iv administered every 3 days for 21 days. Format: organism-based. Particulars: in vivo. The essentials:
(§2)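 HeLa xenograft nude mice dosed at 4 mg/kg iv every 3 days over 21 days, alone or with X-rays; blood collected 24 h after last injection for serum biochemistry: ALT, AST (liver), BUN and uric acid (kidney).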
For orientation: Xenograft models place foreign cells or tissue in a host animal.

Series [4] relates to HeLa. Kind of series: Induction of apoptosis in human HeLa cells assessed as caspase-8 activation at 1 uM using […] as substrate after 12 hrs by fluorescence based assay relative to control. Format: functional. The essentials: (§3)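 Caspase-3 and caspase-8 activities were measured in HeLa cells after 12 h at 1 μM, without or with 4 Gy X-rays. Mean ± SD of three independent experiments.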

Series [5] concerns HeLa. In words: Effect on dihydrofolate reductase protein expression in human HeLa cell lysates at 1 to 2 uM by Western blot analysis. The format is functional, cell-based.
Series [6] can be described thus: Toxicity in BALB/c mouse xenografted with human HeLa cells assessed as body weight loss at 4 mg/kg, iv administered for every 3 days and measured after 21 days. Format: organism-based. Particulars: in vivo, 504 h. The essentials: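 HeLa-tumor-bearing nude mice given compound at 4 mg/kg by tail-vein injection every 3 days, alone or with X-rays; body weight recorded across 21 days.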

The subject of series [7] is HeLa. In words: Induction of mitochondrial dysfunction in human HeLa cells assessed as change in mitochondrial membrane potential at 1 uM incubated for 24 hrs in presence of 4 Gy X-ray irradiation by JC1 staining based flow cytometry (reference value: 4.9%). The format is functional. In short, it runs like this: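 Mitochondrial membrane potential was assessed by JC-1 flow cytometry in HeLa cells treated at 1 μM without or with 4 Gy X-rays. Green fluorescence gives the proportion of cells with lost ΔΨm.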
A general note: Flow cytometry measures light scatter and fluorescence of single cells or particles in a stream.

Series [8] concerns HeLa. Kind of series: Induction of apoptosis in human HeLa cells assessed as caspase-3 activation at 1 uM using Ac-DEVD-AMC as substrate after 12 hrs in presence of 4 Gy X-ray radiation by fluorescence based assay relative to control. The format is functional. In short, it runs like this:
as §3

A short description of series [9]: Toxicity in BALB/c mouse xenografted with human HeLa cells assessed as liver damage by measuring effect on ALT level at 4 mg/kg, iv administered every 3 days for 21 days in presence of 4 Gy X-ray irradiation. Format: organism-based. Particulars: in vivo. In short, it runs like this:
as §2

The subject of series [10] is HeLa. In words: Antitumor activity against human HeLa cells xenografted in BALB/c mouse assessed as reduction in tumor growth at 4 mg/kg, iv administered for every 3 days for 21 days in presence of 4 Gy X-ray irradiation relative to control. More on the design: scale not given: the % may be the effect or the level left. Format: functional. In short, it runs like this: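 HeLa tumour-bearing nude mice were dosed at 4 mg/kg by tail-vein injection every 3 days over a 21-day period, with or without X-ray irradiation. Tumours were photographed and sectioned for H&E staining. Body weight was recorded over the 21 days.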

Series [11] is described as follows: Toxicity in BALB/c mouse xenografted with human HeLa cells assessed as heart damage at 4 mg/kg, iv administered for every 3 days for 21 days and measured after 24 hrs post last dose by H and E staining based light microscopic analysis. Particulars: in vivo. Format: organism-based. The essentials:
(§4)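 HeLa-tumor-bearing nude mice dosed at 4 mg/kg iv every 3 days for 21 days, alone or with X-rays; euthanized 24 h after last injection; heart, liver, lungs, kidneys and spleen sectioned and stained with H&E.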

A short description of series [12]: Toxicity in BALB/c mouse xenografted with human HeLa cells assessed as kidney damage at 4 mg/kg, iv administered for every 3 days for 21 days and measured after 24 hrs post last dose by H and E staining based light microscopic analysis. Particulars: in vivo. Format: organism-based. The essentials:
as §4

A short description of series [13]: Toxicity in BALB/c mouse xenografted with human HeLa cells assessed as spleen damage at 4 mg/kg, iv administered for every 3 days for 21 days and measured after 24 hrs post last dose in presence of 4 Gy X-ray irradiation by H and E staining based light microscopic analysis. Format: organism-based. Particulars: in vivo. In short, it runs like this:
as §4

In series [14] the test system is HeLa. Kind of series: Induction of mitochondrial dysfunction in human HeLa cells assessed as increase in mitochondrial fission at 1 uM after 24 hrs in presence of 4 Gy X-ray irradiation by DAPI staining based fluorescence microscopic analysis. Format: functional, cell-based. The essentials:
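HeLa cells treated with 1 μM compound, without or with 4 Gy X-rays; mitochondrial morphology imaged by fluorescence microscopy after MitoTracker and DAPI co-staining.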

A short description of series [15]: Toxicity in BALB/c mouse xenografted with human HeLa cells assessed as liver damage at 4 mg/kg, iv administered for every 3 days for 21 days and measured after 24 hrs post last dose in presence of 4 Gy X-ray irradiation by H and E staining based light microscopic analysis. The format is organism-based. Particulars: in vivo. The essentials: as §4
Series [16] is described as follows: Toxicity in BALB/c mouse xenografted with human HeLa cells assessed as kidney damage by measuring effect on BUN level at 4 mg/kg, iv administered every 3 days for 21 days. Particulars: in vivo. The format is organism-based. The essentials: as §2
For series [17], the system named is HeLa. In words: Antiproliferative activity against human HeLa cells assessed as reduction in cell viability incubated for 12 hrs by MTT assay. Format: functional, cell-based. The essentials: as §1
A short description of series [18]: Safety index, ratio of IC50 for cytotoxicity against human Ect1/E6E7 cells assessed as reduction in cell viability in presence of 4 Gy irradiation by MTT assay to antiproliferative activity against human HeLa cells assessed as reduction in cell viability preincubated for 12 hrs followed by 4 Gy irradiation and measured after 60 hrs by MTT assay. Format: toxicity, cell-based. Particulars: Ect1/E6E7 cells versus HeLa cells, read-out: Ratio IC50. The essentials: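 MTT viability assay on Ect1/E6E7 normal ectocervical cells and HeLa cells, with 0 or 4 Gy X-rays. SER = IC50(0 Gy)/IC50(4 Gy) in the same line; safe index SI4 = IC50 Ect1/E6E7 + 4 Gy divided by IC50 HeLa + 4 Gy.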

A short description of series [19]: Drug uptake in human HeLa cells at 4 uM after 4 hrs by fluorescence based assay. Format: ADME, cell-based.
In series [20] the test system is HeLa. In words: Antiproliferative activity against human HeLa cells assessed as reduction in cell viability preincubated for 12 hrs followed by 4 Gy irradiation and measured after 60 hrs by MTT assay. The format is functional, cell-based. Particulars: light or radiation study. In short, it runs like this:
as §1

The nature of series [21]: Toxicity in BALB/c mouse xenografted with human HeLa cells assessed as lung damage at 4 mg/kg, iv administered for every 3 days for 21 days and measured after 24 hrs post last dose in presence of 4 Gy X-ray irradiation by H and E staining based light microscopic analysis. Format: organism-based. Particulars: in vivo. In short, it runs like this:
as §4

As to `Nc1nc(N)c2nc3c(nc2n1)-c1cccc2cccc-3c12`, the “Ratio IC50” value in the series with HeLa [1] was 3.3. Further, in [2], the inhibition (in general, the percentage by which the read-out fell short of the control) was 76%. Also, the Activity entry is “Non-Toxic” in series [3]; 110% with HeLa [4]; “Non-Toxic” in series [6]; 32.3% with HeLa [7]; 150% in the series on HeLa [8]; “Non-Toxic” in series [9]. Moreover, the Activity with HeLa [10] is on record as 32%; in series [11] it was “Non-Toxic”; in series [12], “Non-Toxic”; in series [13], “Non-Toxic”; in [15] it was “Non-Toxic”; in series [16], “Non-Toxic”. The Activity entry in series [21] is listed as “Non-Toxic”. In addition, the outcome in the series on HeLa [5] and in the series with HeLa [14] was Active. Besides, the IC50 (usually the midpoint of a concentration-inhibition curve) with HeLa [17] amounted to 2.1 µM; in the series on HeLa [20] it was 0.64 µM. For the same compound, the selectivity ratio at 60 h in series [18] came out at 4.8. In addition, the Drug uptake result in [19] is given as “Active”.
